STAT3 blocker: IL-6 driven STAT3 reporter inhibitors, primary screen, U3A cells, luciferase, luminescence, MLSCN library. 0.89% of 190,000 active. AID 862, 2007. IL-6 STAT3-luciferase reporter; host cell line lacks STAT1. inhibition, % at 5.5 µM;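 active means inhibition above the mean inhibition across all screened compounds plus 3 SD, cut at about 44% in these data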;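 further: 0% = DMSO only wells and 100% = 100 µM nifuroxazide control wells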
STAT1 activator: STAT1 signaling activators, primary screen, cell-based, HTS, luciferase reporter; NIH 3T3 STAT1-luciferase reporter, IFN-gamma, luminescence; 100% = IFN-gamma alone, no compound; activation (% of control), % at 5.5 µM; 2.6% of 200,000 active;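 active means activation above the screen-wide mean activation plus 3 SD, cut at about 130% in these data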;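 further: raw ratio to IFN-gamma control signal so 100% means no change and 0% no light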
STAT1 blocker: STAT1 signaling inhibitors, primary screen, cell-based, HTS, luciferase reporter; NIH 3T3 STAT1-luciferase reporter, IFN-gamma, luminescence; inhibition, % at 5.5 µM; 0.35% of 200,000 active;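 active means inhibition above a set limit, the mean inhibition across all tested compounds plus 3 SD, cut at about 34% in these data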;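 further: 0% = IFN-gamma with DMSO and 100% = IFN-gamma with 300 µM nifuroxazide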
STAT3 activator: IL-6 driven STAT3 reporter potentiators, primary screen, U3A cells, luciferase, luminescence, MLSCN library | IL-6 STAT3-luciferase reporter; 100% = signal with IL-6 EC80 alone | activation (% of control), % at 5.6 µM | 0.91% of 190,000 active | AID 871, 2007;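 active means activation above the screen-wide mean of compound activation plus 3 SD, cut at about 130% in these data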;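 further: 0% = background luminescence of wells with medium and substrate only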
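System – human U3A cells carrying STAT3-luciferase construct · Probe or stimulus – Interleukin-6, 33 ng/mL · Schedule – compound 1 h, then IL-6 6 h at 37 °C · Signal – luminescence from STAT3-driven luciferase reporter · Evaluation – percent of IL-6-only median luminescence · Benchmarks – IL-6-only high control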
* marks the source's active call; other numbers are inactive results; . = no result given. Shown are actives, neighbours in structure and some others; about 4.3% of the full set was active somewhere.

SMILES | STAT3 blocker | STAT1 activator | STAT1 blocker | STAT3 activator
COc1cccc(-n2c(SCC(=O)N3CCCCC3)nc3c([nH]c4ccccc43)c2=O)c1 | . | 91 | 9 | .
O=C(CCN1C(=O)c2cccc([N+](=O)[O-])c2C1=O)Nc1nccs1 | -7 | 103 | -5 | 107
CC(=O)NC(CSC(CC(=O)c1ccco1)c1ccc(C)cc1)C(=O)O (centres undefined) | 17 | 115 | -18 | 91
Cc1nnsc1NC(=O)OCc1ccc(C(C)(C)C)cc1 | 65* | 98 | 2 | 49
CCOc1cc(C2NN=C(c3ccccc3)S2)ccc1OCc1ccc(F)cc1 (centres undefined) | 7 | 133* | -36 | 95
O=C(Nc1nc2c(s1)CN(Cc1ccccc1)CC2)C1CCC1 | -20 | 125 | -27 | 117
O=[N+]([O-])c1ccc(N/N=C\c2cccn2-c2ccccc2)nc1 | 27 | 99 | 1 | 82
CC(C)(C)C(=O)Nc1ccc2oc(-c3cc(F)c(F)cc3Cl)nc2c1 | 1 | 142* | -45 | 100
COCCn1c(SCC(=O)c2c[nH]c3ccccc23)nnc1-c1ccncc1 | -42 | 97 | 4 | 136*
CC(C)CN1CCC(CNC(=O)CCc2nnc(Cc3c[nH]c4ccccc34)o2)CC1 | -7 | 96 | 3 | 109
O=C(CCSc1ccccn1)Nc1ccc(Br)cc1 | -1 | 140* | -45 | 103
CC(=O)Nc1ccc(NC(=O)c2c(C)nc3ccccn23)cc1 | 4 | 100 | 0 | 98
c1ccc(-c2cn3nc4c(nc3n2)CCCC4)cc1 | 87* | 52 | 53* | 28
O=c1c2c(nc3nc(NCc4cccc5ccccc45)[nH]n13)CCC2 | 5 | 108 | -8 | 103
O=C(Nc1nccs1)C(=O)c1c[nH]c2ccccc12 | -33 | 133* | -36 | 136*
S=C(NCCc1ccccc1)Nc1ccc(Br)cc1 | -8 | 114 | -16 | 103
CCC(=O)Nc1ccc2c(c1)ncn2-c1ccc(OC)cc1 | 0 | 126 | -28 | 104
O=C(Nc1ccc(Cl)cc1)C1=Cc2cc(Cl)ccc2OC1 | 22 | 96 | 2 | 82
O=C(Nc1ccc(SC(F)F)cc1)C1=COCCO1 | 18 | 133* | -35 | 87
COCCNC(=O)C1CC(c2ccc([N+](=O)[O-])cc2)=NO1 (centres undefined) | 8 | 103 | -3 | 99
c1ccc(-n2ncc3c2ncn2nc(-c4ccco4)nc32)cc1 | 20 | 137* | -41 | 86
CCOC(=O)c1c(C)nc2cc(C)cc(C)n12 | 20 | 109 | -12 | 91
Cc1ccc(NC(=O)N2CCN(Cc3ccc4c(c3)OCO4)CC2)cc1 | 11 | 103 | -3 | 97
CCC(=O)c1ccc(OCc2ccccc2)c(OC)c1 | -10 | 129* | -33 | 108
O=C(Nc1cc2nn(-c3ccccc3)nc2cc1Cl)c1ccco1 | -43 | 133* | -36 | 145*
SMILES | STAT3 blocker | STAT1 activator | STAT1 blocker | STAT3 activator
CC(=O)Nc1sc2c(c1C(N)=O)CCCC2 | -5 | 105 | -6 | 105
C#CC(=O)N(c1cc(OC)ccc1OC)C(C(=O)NC1CCCC1)c1cccs1 (centres undefined) | 114* | 33 | 75* | 11
O=C1CC(N2CCN(c3nc4ccccc4s3)CC2)C(=O)N1c1ccc(F)cc1 (centres undefined) | 18 | 97 | 3 | 90
CCN1CCc2nc(NC(=O)c3ccccc3)sc2C1 | 5 | 147* | -51 | 101
N/C(=N\OC(=O)c1ccco1)c1ccc(Cl)cc1 | 15 | 137* | -42 | 89
O=C(NCCc1ccccc1)C1CCC(CNc2nc(=S)[nH]c3ccccc23)CC1 (centres undefined) | 3 | 104 | -6 | 99
Cc1cccnc1NC(=S)NC(=O)c1cccs1 | -50 | 174* | -82 | 154*
C=CCN1C(=O)S/C(=C\c2ccc(N3CCOCC3)cc2C)C1=O | 10 | 117 | -19 | 97
CN(C)c1oc(-c2cccs2)nc1C#N | 16 | 102 | -2 | 88
COc1cccc(C(=O)c2c(C)c(CCC#N)n3ccccc23)c1 | 0 | 88 | 11 | 104
COC(=O)c1ccnc(SCC(=O)c2ccccc2)c1 | 4 | 132* | -35 | 104
CC(C1CC2CCC1C2)n1c(-c2ccco2)n[nH]c1=S (centres undefined) | -5 | 87 | 13 | 106
Clc1ccc(Sc2cc(Cl)c(-c3ccccc3)nn2)cc1 | -52 | 98 | 3 | 142*
COc1ccc(CNC(=O)CN(Cc2ccc(F)cc2)C(=O)c2csnn2)cc1 | 12 | 90 | 10 | 94
C=CCNC(=O)CC(=O)N/N=C/c1cccs1 | 7 | 104 | -5 | 98
CCc1sc(C(=O)N2CCc3ccccc32)cc1C | 23 | 134* | -36 | 84
c1ccc2c(c1)Cn1nnnc1-2 | 0 | 86 | 16 | 104
Cc1ccc2nc(-c3ccc(NC(=S)NC4CC(C)(C)NC(C)(C)C4)cc3)sc2c1 | 7 | 135* | -38 | 96
COc1ccc(/C=N/n2cnnc2SCCO)cc1OC | -13 | 99 | 1 | 112
Cn1cc(Br)c(C(=O)NC2C3CC4CC(C3)CC2C4)n1 (centres undefined) | -10 | 147* | -51 | 108
Cc1ccnc(NC(=O)Nc2cccc(F)c2)n1 | 8 | 145* | -52 | 98
COCCNC(=O)c1cc2sc3ccccc3c2s1 | 18 | 137* | -41 | 87
N#C/C(=N\Nc1ccc(F)cc1)C(=N)N1CCCCCC1 | 20 | 150* | -55 | 85
Cc1cc(F)ccc1NC(=O)C1CCCO1 (centres undefined) | 2 | 109 | -11 | 105
O=C(Nc1ccc(N2CCN(C(=O)c3ccccc3)CC2)c(Cl)c1)c1ccc(Br)o1 | 24 | 106 | -7 | 85
SMILES | STAT3 blocker | STAT1 activator | STAT1 blocker | STAT3 activator
O=C(CSc1nnc(-c2ccc(O)cc2)n1Cc1ccccc1)NNC(=O)c1ccc(Br)cc1 | -1 | 104 | -4 | 99
Cc1cccc(N2CCN(C(=O)Cn3cccc3C(=O)c3ccccc3)CC2)c1C | 2 | 100 | 0 | 96
Cc1cc(Br)ccc1OCC(=O)N1CCCCCC1 | -6 | 94 | 6 | 106
Cc1ccc(C2=NN(S(C)(=O)=O)C(c3cccs3)C2)cc1 (centres undefined) | -18 | 129* | -32 | 117
c1ccc(-n2cnc3cc(NCc4ccco4)ccc32)cc1 | -7 | 147* | -53 | 108
Clc1ccccc1-c1nnc(-c2cccs2)o1 | 1 | 143* | -48 | 101
COc1ccc(/C=C(\C#N)C(=O)C(C)(C)n2cncn2)cc1 | -4 | 103 | -3 | 112
COc1ccc(-c2c(C)nn3c(N)c(C#N)cnc23)cc1OC | -13 | 137* | -42 | 118
CCCC(=O)Nc1ccc(C(=O)Nc2ccc([N+](=O)[O-])cc2OC)cc1 | 25 | 101 | -4 | 83
CCOC(=O)C1CCCN(C(=S)Nc2cccc(Cl)c2)C1 (centres undefined) | 3 | 105 | -5 | 94

Compound activity (PubChem)
